Reference: PubChem BioAssay
Records with an inconclusive call do not appear.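 The calls were made as follows, unless noted: active = inhibition over a set limit, the all-compound mean plus 3 SD, in both replicate runs; inconclusive = over that limit in just one replicate run; inactive = at or under that limit in both runs.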

Experiments:
[1] = S. cerevisiae growth inhibition in permissive medium (OD615), pilot counter-assay for S. cerevisiae lifespan shortening project, permissive growth control (AID 705;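 active = growth inhibition above 25% in both replicates, a cutoff set 3 SD above the mean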); details: OD615, 24 h, at 10 µM, hits give high values
Outline: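 Test system: Saccharomyces cerevisiae strain carrying genetically modified DeaD replicative-lifespan system; buffer or medium: SC raffinose/galactose permissive medium; dosing: one dose 10 µM, DMSO 0.25% final; times: 24 h exposure, 30 °C; measured by: OD at 615 nm; read-out basis: growth inhibition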

[2] = S. cerevisiae growth inhibition in restrictive medium, OD615, pilot screen, restrictive growth control, yeast lifespan reduction project (AID 706;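 active = growth inhibition above a set limit, 3 SD over mean compound inhibition, in both replicates, cut at about 43% in these data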;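 also: modified DeaD lifespan yeast strain shifted to restrictive glucose medium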); details: OD615, 48 h, at 10 µM, hits give high values
Outline: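 material = engineered S. cerevisiae DeaD strain | buffer or medium = glucose-based CSMM-D restrictive medium | dosing = one concentration, 10 µM final, 0.25% DMSO | schedule = 4 h pre-growth plus 48 h compound exposure, 30 °C | detection = OD615 absorbance reading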

[3] = doxorubicin toxicity protection in MRP-1 cells – H69AR cells, CellTiter-Glo, duplicate, MRP-1 activator project, pilot screen (AID 807;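 active = viability increase at or above a cutoff of the median across tested compounds plus 3 SD, cut at about 8.5% in these data, passing the limit was not always enough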;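 also: compound pretreatment 18-22 h then 72 h combined with doxorubicin; 0% = doxorubicin alone and 100% = vehicle without doxorubicin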); details: H69AR viability with doxorubicin, CellTiter-Glo luminescence; at 10 µM; hits give high values
[4] = viability of HCT116 without oncogenic beta-catenin – human colon tumor cells, pilot screen (AID 823;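 active = cell viability at or below a set limit in both duplicate runs, the limit being the all-compound median minus 4 SD, cut at about 23% in these data, passing the limit was not always enough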;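 also: 0% = wells killed by 20 µM Hyamine and 100% = untreated DMSO cell wells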); details: HCT116 beta-catenin knockout viability, CellTiter-Glo, 60 h; at 10 µM; hits give low values
[5] = viability of PTEN-null HCT116 cells – cell-based, HCT116 clonal line, CellTiter-Glo, pilot screen (AID 824;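 active = viability at or below 27.92% in each of two runs, the all-compound median minus 4 SD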;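 also: 0% = 20 µM Hyamine control and 100% = vehicle cell control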); details: HCT116 PTEN-deleted viability, 60 h, at 10 µM, hits give low values
[6] = RAM pathway blockade in budding yeast – dse1pr::URA3 reporter, 5-FOA selection, pilot screen (AID 869);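 also: 0% = DMSO wells with no growth and 100% = 10 µM 1-NA-PP1 with full growth; RAM network block rescues cells from 5-FOA so hits raise OD615 growth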; details: S. cerevisiae dse1pr::URA3 5-FOA growth, OD615, 2 d; at 10 µM; hits give high values; strain carries analog-sensitive mutant Cbk1 kinase
[7] = RAM signaling pathway blockade in yeast – S. cerevisiae, Pdr1DBD-CYC8 efflux-inhibited sensitized strain, primary screen (AID 1298;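 active = RAM network inhibition above 8.4% in each of two replicates, 3 SD over the compound average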;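 also: 0% = DMSO untreated cells without growth and 100% = 10 µM 1-NA-PP1 full growth; higher means more yeast growth rescued from 5-FOA killing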); details: S. cerevisiae cbk1-as DSE1-URA3 strain, 5-FOA growth OD615, 2 d; at 50 µM; hits give high values

COc1ccc(-n2c(Cc3cccn3C)nnc2SCC(=O)N2CCC(C)CC2)cc1
inactive: growth inhibition [1] 4.99% | growth inhibition [2] 18.8% | viability increase [3] -0.89% | viability [4] 94% | viability [5] 94.5% | inhibition [6] 1.42% | RAM network inhibition [7] 2.73%

O=C(COc1ccccc1Br)NCc1ccco1
inactive: growth inhibition [1] 2.92% | growth inhibition [2] 8.48% | viability increase [3] -3.54% | viability [4] 97% | viability [5] 102% | inhibition [6] 1.51% | RAM network inhibition [7] 3.3%

Cn1c(=O)[nH]c(=O)c2c1nc(N1CCN(c3ccccc3)CC1)n2CCSc1ncccn1
inactive: growth inhibition [1] -4.54% | growth inhibition [2] 7.86% | viability increase [3] -2.82% | viability [4] 93% | viability [5] 82.6% | inhibition [6] 0.42% | RAM network inhibition [7] 4.89%

C=CCOC(=O)C1=C(C)NC(=O)NC1c1ccc(OC(=O)c2ccco2)c(OC)c1 (stereo not given)
inactive: growth inhibition [1] -6.37% | growth inhibition [2] -18.3% | viability increase [3] -0.16% | viability [4] 93.6% | viability [5] 96.4% | inhibition [6] 0.145% | RAM network inhibition [7] 2.71%

Cc1ccccc1NC(=O)CC1SC(=NC2CCCCC2)NC1=O (stereo not given)
inactive: growth inhibition [1] -3.83% | growth inhibition [2] -12% | viability increase [3] -0.62% | viability [4] 102% | viability [5] 101% | inhibition [6] 1.62% | RAM network inhibition [7] 0.66%

O=C(NCCCN1CCC(Cc2ccccc2)CC1)C1CCC(=O)N1C1CCCC1 (stereo not given)
inactive: growth inhibition [1] 0.095% | growth inhibition [2] 10.8% | viability increase [3] -0.92% | viability [4] 79.7% | viability [5] 96.9% | inhibition [6] 0.3% | RAM network inhibition [7] 1.85%

O=C(Nc1sc2c(c1C(=O)O)CCCCC2)c1ccco1
inactive: growth inhibition [1] -3.7% | growth inhibition [2] -9.4% | viability increase [3] -1.32% | viability [4] 88.7% | viability [5] 78.5% | inhibition [6] -0.91% | RAM network inhibition [7] -1.46%

Cn1c(=O)cc(N2CCCCC2)[nH]c1=O
inactive: growth inhibition [1] -15.3% | growth inhibition [2] -7.48% | viability increase [3] -0.1% | viability [4] 111% | viability [5] 97% | inhibition [6] 1.59% | RAM network inhibition [7] -0.8%

O=C(CSc1nc2c(c(=O)n1-c1ccc(Br)cc1)SCC2)NCC1CCCO1 (stereo not given)
inactive: growth inhibition [1] -11.1% | growth inhibition [2] -8.53% | viability increase [3] -1.02% | viability [4] 97.9% | viability [5] 101% | inhibition [6] 1.69% | RAM network inhibition [7] 2.63%

Cc1ccc(C2c3c(oc4ccc(C)cc4c3=O)C(=O)N2CCCN2CCOCC2)cc1 (stereo not given)
inactive: growth inhibition [1] -8.48% | growth inhibition [2] -3.63% | viability increase [3] -5.72% | viability [4] 77.3% | viability [5] 84.1% | inhibition [6] 0.99% | RAM network inhibition [7] -1.21%

Cc1cc(Nc2ccc(F)cc2C)n2nc(C)nc2n1
inactive: growth inhibition [1] -2.58% | growth inhibition [2] -5.02% | viability increase [3] -1.42% | viability [4] 101% | viability [5] 98.7% | inhibition [6] 2.01% | RAM network inhibition [7] 5.08%

CCOc1ccc(N(CC(=O)Nc2cccc(F)c2)S(=O)(=O)c2c(C)noc2C)cc1
inactive: growth inhibition [1] -3.51% | growth inhibition [2] -8.12% | viability increase [3] -5.24% | viability [4] 66.5% | viability [5] 56.2% | inhibition [6] 3.33% | RAM network inhibition [7] 5.5%

Cc1ccc(/C=N/c2sc3c(c2C#N)CCC3)s1
inactive: growth inhibition [1] -1.95% | growth inhibition [2] -5.03% | viability increase [3] -0.97% | viability [4] 96.1% | viability [5] 93.8% | inhibition [6] 1.21% | RAM network inhibition [7] 7%

O=C(CN1CCCCC1)Nc1nnc(-c2ccccc2)s1
inactive: growth inhibition [1] -11.4% | growth inhibition [2] -5.87% | viability increase [3] 1.16% | viability [4] 95.2% | viability [5] 98.5% | inhibition [6] 0.38% | RAM network inhibition [7] 0.64%

COC(=O)c1ccccc1NC(=O)CSc1nccn1C
inactive: growth inhibition [1] -3.94% | growth inhibition [2] 2.94% | viability increase [3] -0.69% | viability [4] 93.1% | viability [5] 92.2% | inhibition [6] 1.27% | RAM network inhibition [7] 2.31%

Cc1cc(NCc2ccco2)nc2cc(O)ccc12
inactive: growth inhibition [1] -11.9% | growth inhibition [2] -28.8% | viability increase [3] -5.57% | viability [4] 92.7% | viability [5] 93.4% | inhibition [6] 1.35% | RAM network inhibition [7] 1.95%

Cn1c(=O)oc2cc(S(=O)(=O)NCc3ccccn3)ccc21
inactive: growth inhibition [1] -20.9% | growth inhibition [2] -20.2% | viability increase [3] 0.44% | viability [4] 96.5% | viability [5] 101% | inhibition [6] 3.3% | RAM network inhibition [7] 4.32%

Cc1cc(C)nc(SCCCn2c(=O)[nH]c3ccccc32)n1
inactive: growth inhibition [1] -6.43% | growth inhibition [2] -7.19% | viability increase [3] 1.32% | viability [4] 99.9% | viability [5] 90.5% | inhibition [6] 1.02% | RAM network inhibition [7] 10.9%

CCOC(=O)N1CCN(C(=O)c2cc3c(-c4ccc(Cl)cc4)nn(C)c3s2)CC1
inactive: growth inhibition [1] -5.13% | growth inhibition [2] 4.77% | viability increase [3] -6.02% | viability [4] 55.8% | viability [5] 49.2% | inhibition [6] 0.47% | RAM network inhibition [7] 1.8%

O=C(Nc1ccc(N2CCCC2)c(Cl)c1)c1ccco1
inactive: growth inhibition [1] -2.11% | growth inhibition [2] 8.76% | viability increase [3] 0.68% | viability [4] 91.5% | viability [5] 89.1% | inhibition [6] 1.51% | RAM network inhibition [7] 0.62%

Cc1cc(Nc2ccc(Br)cc2)n2nc(C)nc2n1
inactive: growth inhibition [1] -14% | growth inhibition [2] -2.33% | viability increase [3] -2.63% | viability [4] 96.2% | viability [5] 88.3% | inhibition [6] 2.85% | RAM network inhibition [7] 4.46%

O=C(CCCC(=O)Nc1cccnc1)Nc1cccnc1
inactive: growth inhibition [1] -6.39% | growth inhibition [2] 3.58% | viability increase [3] -0.66% | viability [4] 103% | viability [5] 99.2% | inhibition [6] 0.385% | RAM network inhibition [7] 6.65%

CC(C)N1CCc2c(sc(NC(=O)c3ccc(S(=O)(=O)N4CCOCC4)cc3)c2C#N)C1
inactive: growth inhibition [1] -4.83% | growth inhibition [2] -3.24% | viability increase [3] -2.2% | viability [4] 85.3% | viability [5] 86.3% | inhibition [6] 0.75% | RAM network inhibition [7] 1.3%

COCC(=O)Nc1cc(=O)n(C)c(=O)n1C
inactive: growth inhibition [1] -4.37% | growth inhibition [2] -24.4% | viability increase [3] -1.62% | viability [4] 100% | viability [5] 94.4% | inhibition [6] 1.73% | RAM network inhibition [7] -0.05%

C=CCNc1oc(COc2ccc(C)cc2)nc1C#N
inactive: growth inhibition [1] -7.16% | growth inhibition [2] 1.92% | viability increase [3] 4.36% | viability [4] 99.1% | viability [5] 97.3% | inhibition [6] 1.18% | RAM network inhibition [7] -0.52%

O=C(OCCN(C1=NS(=O)(=O)c2ccccc21)c1ccc(Cl)cc1)c1ccco1
inactive: growth inhibition [1] -15.9% | growth inhibition [2] -5.49% | viability increase [3] -5.7% | viability [4] 82.2% | viability [5] 91.5% | inhibition [6] 1.44% | RAM network inhibition [7] 4.02%

CSC1=NCCN1C(=O)Cc1ccc(F)cc1
inactive: growth inhibition [1] -0.72% | growth inhibition [2] 0.85% | viability increase [3] 2.96% | viability [4] 105% | viability [5] 103% | inhibition [6] 0.725% | RAM network inhibition [7] 4.04%

Cc1nc(CNS(=O)(=O)c2ccc3ccccc3c2)cs1
inactive: growth inhibition [1] -0.84% | growth inhibition [2] 3.39% | viability increase [3] -1.37% | viability [4] 97.8% | viability [5] 87.9% | inhibition [6] 2.13% | RAM network inhibition [7] 0%

O=C(c1cccc(S(=O)(=O)N2CCCC2)c1)c1cccc(S(=O)(=O)N2CCCC2)c1
inactive: growth inhibition [1] -6.99% | growth inhibition [2] -7.98% | viability increase [3] -1.22% | viability [4] 60.7% | viability [5] 56.5% | inhibition [6] 1.09% | RAM network inhibition [7] 5.82%

CCOC(=O)N1CCN(c2c(N3CCOCC3)c(=O)c2=O)CC1
inactive: growth inhibition [1] 1.49% | growth inhibition [2] -13.2% | viability increase [3] 0.58% | viability [4] 106% | viability [5] 97.2% | inhibition [6] 2.57% | RAM network inhibition [7] -0.73%

O=C1OC(Nc2nc3ccccc3s2)c2ccccc21 (stereo not given)
inactive: growth inhibition [1] -2.46% | growth inhibition [2] 6.6% | viability increase [3] 0.26% | viability [4] 101% | viability [5] 101% | inhibition [6] 0.67% | RAM network inhibition [7] 0.48%

CC(C)N(Cc1nc(-c2ccc(Cl)cc2)no1)C(=O)CCC1CCCC1
inactive: growth inhibition [1] -13.1% | growth inhibition [2] -14.6% | viability increase [3] -0.03% | viability [4] 70.3% | viability [5] 74.4% | inhibition [6] 0.865% | RAM network inhibition [7] 8.34%

CC(=O)Nc1ccc(NC(=O)C2CC(=O)N(c3cccc(C)c3C)C2)cc1 (stereo not given)
inactive: growth inhibition [1] -21.2% | growth inhibition [2] -8.03% | viability increase [3] -1.32% | viability [4] 93.8% | viability [5] 91.2% | inhibition [6] 0.435% | RAM network inhibition [7] 2.95%

COc1ccc(-c2c(C)oc3c(CN4CCCCC4C)c(O)ccc3c2=O)cc1OC (stereo not given)
inactive: growth inhibition [1] -13.7% | growth inhibition [2] -7.48% | viability increase [3] -9.18% | viability [4] 103% | viability [5] 97.5% | inhibition [6] 1.71% | RAM network inhibition [7] 4.01%

O=C(CCSc1ccccc1)NCCSc1ccccn1
inactive: growth inhibition [1] -12.8% | growth inhibition [2] -12% | viability increase [3] -2.49% | viability [4] 96.3% | viability [5] 94.6% | inhibition [6] 2.69% | RAM network inhibition [7] 0.53%
